Measured values reported in publication PMC7161550 (British Journal of Pharmacology, 2020).
Where “and” joins values, the source holds several entries; their conditions need not be identical. Equal entries are not always repeated. Where two headings read alike, the source gives them in different places.

Assays:
[1] = tested on: brain 2‐arachidonoylglycerol (2‐AG); experiment: 2‐arachidonoylglycerol; format: in vivo; conditions: mouse, 10 mg·kg^−1 p.o.
Summary of the method: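 Frozen brains were thawed at 4°C and weighed. Each sample was extracted with chloroform:MeOH (2:1) plus 0.1 M phosphate buffer, pH 5.6. Deuterated internal standards were spiked in: AEA‑d8, PEA‑d4 and OEA‑d2 for the fatty acid amides, and 2‑AG‑d8 for 2‑AG.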

CYP1A2 = CYP1A2 (Homo sapiens, UniProt P05177); experiment: CYP inhibition, pooled human liver microsomes; format: in vitro ADME; conditions: 0.33–99.2 μM, co‐ and pre‐incubation
CYP1A2, sequence (P05177 whole entry): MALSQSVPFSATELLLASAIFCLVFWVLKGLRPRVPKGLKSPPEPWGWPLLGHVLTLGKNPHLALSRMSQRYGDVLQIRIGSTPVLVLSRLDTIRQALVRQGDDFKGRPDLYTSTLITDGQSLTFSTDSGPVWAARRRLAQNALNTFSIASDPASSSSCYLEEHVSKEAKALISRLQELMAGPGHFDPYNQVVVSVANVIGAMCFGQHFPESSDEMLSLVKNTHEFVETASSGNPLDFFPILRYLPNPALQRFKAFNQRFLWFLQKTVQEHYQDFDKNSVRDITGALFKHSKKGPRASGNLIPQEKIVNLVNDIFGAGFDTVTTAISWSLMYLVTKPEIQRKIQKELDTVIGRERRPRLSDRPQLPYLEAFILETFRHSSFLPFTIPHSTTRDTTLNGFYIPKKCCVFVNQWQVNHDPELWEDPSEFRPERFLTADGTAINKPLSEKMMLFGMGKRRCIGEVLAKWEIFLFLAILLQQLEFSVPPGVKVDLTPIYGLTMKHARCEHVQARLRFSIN
Summary of the method: (§1)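 The rate of metabolite formation was measured; testosterone was one CYP3A4 substrate. Controls: solvent vehicle, enzyme-selective inhibitors, mechanism-based inhibitors. Analysis by HPLC with online radio-detection or LC/MS/MS.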

CYP2B6 = CYP2B6 (Homo sapiens, UniProt P20813); experiment: CYP inhibition, pooled human liver microsomes; format: in vitro ADME; conditions: 0.33–99.2 μM, co‐ and pre‐incubation
Summary of the method: as §1

CYP2C9 = CYP2C9 (Homo sapiens, UniProt P11712); experiment: CYP inhibition, pooled human liver microsomes; format: in vitro ADME; conditions: 0.33–99.2 μM, co‐ and pre‐incubation
Summary of the method: as §1

CYP2E1 = CYP2E1 (Homo sapiens, UniProt P05181); experiment: CYP inhibition, pooled human liver microsomes; format: in vitro ADME; conditions: 0.33–99.2 μM, co‐ and pre‐incubation
CYP2E1, sequence (P05181 whole entry): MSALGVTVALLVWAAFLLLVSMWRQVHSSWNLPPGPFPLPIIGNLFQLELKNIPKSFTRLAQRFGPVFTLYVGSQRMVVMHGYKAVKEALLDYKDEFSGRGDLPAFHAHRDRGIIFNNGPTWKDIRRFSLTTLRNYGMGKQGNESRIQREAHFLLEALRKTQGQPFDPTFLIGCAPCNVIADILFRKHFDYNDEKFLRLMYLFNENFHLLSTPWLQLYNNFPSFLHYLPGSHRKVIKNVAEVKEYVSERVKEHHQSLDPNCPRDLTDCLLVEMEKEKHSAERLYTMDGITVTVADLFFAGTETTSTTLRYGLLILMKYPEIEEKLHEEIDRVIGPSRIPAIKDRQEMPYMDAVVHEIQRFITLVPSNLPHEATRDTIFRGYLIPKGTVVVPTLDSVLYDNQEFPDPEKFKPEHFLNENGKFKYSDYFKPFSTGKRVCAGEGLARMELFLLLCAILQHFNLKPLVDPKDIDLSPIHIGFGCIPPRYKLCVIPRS
Summary of the method: as §1

CYP3A4 = CYP3A4 (Homo sapiens, UniProt P08684); experiment: CYP inhibition, pooled human liver microsomes; format: in vitro ADME
CYP3A4, sequence (P08684 whole entry): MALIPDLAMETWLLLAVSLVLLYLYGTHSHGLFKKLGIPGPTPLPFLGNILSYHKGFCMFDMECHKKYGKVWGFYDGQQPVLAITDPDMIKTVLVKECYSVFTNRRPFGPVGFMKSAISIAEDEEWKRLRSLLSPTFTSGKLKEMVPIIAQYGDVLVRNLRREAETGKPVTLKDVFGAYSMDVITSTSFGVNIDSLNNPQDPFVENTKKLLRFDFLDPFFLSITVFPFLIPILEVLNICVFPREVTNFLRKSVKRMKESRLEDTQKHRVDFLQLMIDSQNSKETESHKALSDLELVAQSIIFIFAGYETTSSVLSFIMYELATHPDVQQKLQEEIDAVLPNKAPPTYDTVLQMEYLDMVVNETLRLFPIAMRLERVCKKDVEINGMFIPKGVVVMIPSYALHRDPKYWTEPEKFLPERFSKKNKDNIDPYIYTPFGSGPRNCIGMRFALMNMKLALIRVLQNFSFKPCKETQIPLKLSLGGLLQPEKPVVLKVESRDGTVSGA
Summary of the method: as §1

human MATE2-K = human MATE2-K (Homo sapiens, UniProt Q86VL8); experiment: Transporter inhibition, probe substrate accumulation; format: in vitro ADME
human MATE2-K, sequence (Q86VL8 1-566 isoform Q86VL8-3): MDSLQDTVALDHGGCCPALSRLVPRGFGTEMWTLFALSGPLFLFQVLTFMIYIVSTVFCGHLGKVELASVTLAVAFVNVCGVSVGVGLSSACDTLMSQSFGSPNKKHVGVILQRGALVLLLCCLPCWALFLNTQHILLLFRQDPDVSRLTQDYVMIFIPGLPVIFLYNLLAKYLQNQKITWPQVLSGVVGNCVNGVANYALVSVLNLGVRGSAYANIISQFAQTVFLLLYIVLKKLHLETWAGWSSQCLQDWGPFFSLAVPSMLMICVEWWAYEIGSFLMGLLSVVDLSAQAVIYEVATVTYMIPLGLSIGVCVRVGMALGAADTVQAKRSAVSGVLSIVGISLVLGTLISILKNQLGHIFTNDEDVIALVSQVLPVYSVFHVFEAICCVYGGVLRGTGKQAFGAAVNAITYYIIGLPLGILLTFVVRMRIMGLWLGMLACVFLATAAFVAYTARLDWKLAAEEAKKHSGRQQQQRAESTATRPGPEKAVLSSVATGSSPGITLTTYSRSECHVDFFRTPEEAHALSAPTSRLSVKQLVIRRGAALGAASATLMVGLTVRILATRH
Summary of the method: (§2)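 Inhibition of probe substrate accumulation in transfected cells: CHO‑K1 for OAT1 and OCT1; HEK293 for OAT3, OATP1B1 and OATP1B3; MDCKII for OCT2, MATE1 and MATE2‑K. Each transporter's activity was confirmed with a positive control substrate or inhibitor.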

OAT3 = OAT3 (Homo sapiens, UniProt Q8TCC7); experiment: as above; format: in vitro ADME; conditions: HEK293 cells stably transfected with OAT3
OAT3, sequence (Q8TCC7 whole entry): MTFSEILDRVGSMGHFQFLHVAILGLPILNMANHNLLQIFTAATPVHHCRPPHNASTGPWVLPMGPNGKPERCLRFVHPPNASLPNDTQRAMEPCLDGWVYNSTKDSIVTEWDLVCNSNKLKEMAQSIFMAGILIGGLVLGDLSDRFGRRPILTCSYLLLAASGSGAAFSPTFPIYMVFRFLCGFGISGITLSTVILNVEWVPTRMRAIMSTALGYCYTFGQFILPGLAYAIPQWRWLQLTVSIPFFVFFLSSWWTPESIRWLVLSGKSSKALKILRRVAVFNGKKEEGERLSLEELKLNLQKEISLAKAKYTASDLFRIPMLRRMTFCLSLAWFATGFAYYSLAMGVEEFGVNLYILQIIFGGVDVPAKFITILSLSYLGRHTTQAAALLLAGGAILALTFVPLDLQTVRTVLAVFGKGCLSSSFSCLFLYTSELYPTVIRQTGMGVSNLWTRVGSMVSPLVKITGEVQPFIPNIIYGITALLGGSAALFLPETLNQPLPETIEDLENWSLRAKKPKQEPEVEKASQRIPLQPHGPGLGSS
Summary of the method: as §2

OCT1 = OCT1 (Homo sapiens, UniProt O15245); experiment: as above; format: in vitro ADME; conditions: CHO-K1 cells stably transfected with OCT1
Summary of the method: as §2

MATE1 = MATE1 (Homo sapiens, UniProt Q96FL8); experiment: as above; format: in vitro ADME; conditions: MDCKII cells stably transfected with MATE1
Summary of the method: as §2

human OAT1 = human OAT1 (Homo sapiens, UniProt Q4U2R8); experiment: as above; format: in vitro ADME; conditions: 0.033–33.3 μM
Summary of the method: as §2

human OATP1B3 = human OATP1B3 (Homo sapiens, UniProt Q9NPD5); experiment: as above; format: in vitro ADME; conditions: 0.033–33.3 μM
Summary of the method: as §2

[2] = tested on: human solute carrier (SLC) transporters; experiment: Accumulation of BIA 10‐2474 in transporter‐expressing and control cells; format: in vitro ADME; conditions: transporter‐expressing vs control cell, all conditions tested
Summary of the method: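 Test compound accumulation was compared between transporter-expressing and control cells, expressed as transporter-specific fold accumulation. Transfected lines: CHO‑K1 (OAT1, OCT1), HEK293 (OAT3, OATP1B1, OATP1B3), MDCKII (OCT2, MATE1, MATE2‑K). Transporter activity was confirmed with positive control substrate or inhibitor.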

BCRP = target: T1, BCRP (Homo sapiens, UniProt Q9UNQ0); experiment: Bidirectional permeability in MDCKII‐BCRP monolayers; format: in vitro ADME
T1 sequence (Q9UNQ0 1-655): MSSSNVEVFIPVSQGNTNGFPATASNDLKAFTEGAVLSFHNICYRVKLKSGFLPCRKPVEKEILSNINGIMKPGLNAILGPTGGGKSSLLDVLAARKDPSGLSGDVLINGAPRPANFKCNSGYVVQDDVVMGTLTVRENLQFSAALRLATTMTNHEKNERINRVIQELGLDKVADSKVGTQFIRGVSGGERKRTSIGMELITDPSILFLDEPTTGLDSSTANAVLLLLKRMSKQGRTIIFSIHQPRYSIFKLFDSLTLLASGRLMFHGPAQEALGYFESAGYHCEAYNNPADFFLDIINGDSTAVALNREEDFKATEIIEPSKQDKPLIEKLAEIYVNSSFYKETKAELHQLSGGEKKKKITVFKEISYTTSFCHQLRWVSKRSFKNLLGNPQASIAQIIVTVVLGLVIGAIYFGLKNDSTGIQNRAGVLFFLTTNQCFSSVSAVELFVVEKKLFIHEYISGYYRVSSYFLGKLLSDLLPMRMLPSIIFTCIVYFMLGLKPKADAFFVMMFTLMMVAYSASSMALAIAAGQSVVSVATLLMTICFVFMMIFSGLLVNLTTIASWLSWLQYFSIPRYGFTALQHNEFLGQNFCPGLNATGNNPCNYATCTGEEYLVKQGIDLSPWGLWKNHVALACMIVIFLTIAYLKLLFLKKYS
Summary of the method: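 Test compound (10 μM) permeability was measured in A–B and B–A directions across MDCKII‑BCRP and parental MDCKII monolayers. 3H‑prazosin (1 μM) served as positive control, with a BCRP inhibitor at 1 μM. Net efflux ratio = ER(BCRP) − ER(MDCKII).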

MDR1 = MDR1 (Homo sapiens, UniProt P08183); experiment: Bidirectional permeability in MDCKII‐MDR1 monolayers; format: in vitro ADME
MDR1, sequence (P08183 whole entry): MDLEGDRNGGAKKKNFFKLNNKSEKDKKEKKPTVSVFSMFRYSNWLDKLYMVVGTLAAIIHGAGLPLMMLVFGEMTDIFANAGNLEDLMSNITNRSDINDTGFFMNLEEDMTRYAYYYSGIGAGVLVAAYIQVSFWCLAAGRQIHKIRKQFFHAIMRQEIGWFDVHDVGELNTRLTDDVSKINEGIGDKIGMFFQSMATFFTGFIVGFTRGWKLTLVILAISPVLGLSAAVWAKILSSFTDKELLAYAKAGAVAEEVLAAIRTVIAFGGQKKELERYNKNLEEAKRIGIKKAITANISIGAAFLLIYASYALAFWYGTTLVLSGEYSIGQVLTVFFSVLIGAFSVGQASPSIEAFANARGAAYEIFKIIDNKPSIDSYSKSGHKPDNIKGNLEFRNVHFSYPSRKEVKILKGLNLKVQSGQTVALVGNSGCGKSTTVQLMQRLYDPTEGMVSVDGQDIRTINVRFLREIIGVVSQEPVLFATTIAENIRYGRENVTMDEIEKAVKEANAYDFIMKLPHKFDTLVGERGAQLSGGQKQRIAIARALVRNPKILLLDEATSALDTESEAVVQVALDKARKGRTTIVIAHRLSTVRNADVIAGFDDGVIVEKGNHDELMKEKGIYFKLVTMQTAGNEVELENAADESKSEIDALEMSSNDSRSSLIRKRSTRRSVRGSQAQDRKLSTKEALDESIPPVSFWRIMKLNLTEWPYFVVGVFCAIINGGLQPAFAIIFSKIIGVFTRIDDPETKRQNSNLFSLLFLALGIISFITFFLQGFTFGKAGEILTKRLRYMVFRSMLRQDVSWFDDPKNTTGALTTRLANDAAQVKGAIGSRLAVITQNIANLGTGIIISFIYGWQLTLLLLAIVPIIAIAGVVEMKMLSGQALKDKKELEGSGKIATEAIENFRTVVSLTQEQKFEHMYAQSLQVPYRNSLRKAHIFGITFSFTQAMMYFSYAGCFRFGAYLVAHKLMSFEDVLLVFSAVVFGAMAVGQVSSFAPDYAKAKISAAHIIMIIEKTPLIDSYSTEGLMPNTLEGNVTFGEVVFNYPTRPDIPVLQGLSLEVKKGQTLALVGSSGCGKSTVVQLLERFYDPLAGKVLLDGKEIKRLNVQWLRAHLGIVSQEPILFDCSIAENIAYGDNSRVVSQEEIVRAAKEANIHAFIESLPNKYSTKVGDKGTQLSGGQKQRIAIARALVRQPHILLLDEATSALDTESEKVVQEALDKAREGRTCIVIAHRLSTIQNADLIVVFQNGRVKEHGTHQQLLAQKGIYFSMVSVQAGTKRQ
Summary of the method: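 Bidirectional (A–B, B–A) permeability of test compound at 10 μM across MDCKII‑MDR1 and parental monolayers. A positive control substrate (5 μM) was included; PSC833 (10 μM) and a second inhibitor (100 μM) served as MDR1 inhibitors. Net efflux ratio = ER(MDR1) − ER(MDCKII).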

CaI‐PLA2 (PLA2G6) = CaI‐PLA2 (PLA2G6) (Rattus norvegicus, UniProt P97570); experiment: ABPP ex vivo, rat brain after oral BIA 10‐2474; format: in vivo
CaI‐PLA2 (PLA2G6), sequence (P97570 whole entry): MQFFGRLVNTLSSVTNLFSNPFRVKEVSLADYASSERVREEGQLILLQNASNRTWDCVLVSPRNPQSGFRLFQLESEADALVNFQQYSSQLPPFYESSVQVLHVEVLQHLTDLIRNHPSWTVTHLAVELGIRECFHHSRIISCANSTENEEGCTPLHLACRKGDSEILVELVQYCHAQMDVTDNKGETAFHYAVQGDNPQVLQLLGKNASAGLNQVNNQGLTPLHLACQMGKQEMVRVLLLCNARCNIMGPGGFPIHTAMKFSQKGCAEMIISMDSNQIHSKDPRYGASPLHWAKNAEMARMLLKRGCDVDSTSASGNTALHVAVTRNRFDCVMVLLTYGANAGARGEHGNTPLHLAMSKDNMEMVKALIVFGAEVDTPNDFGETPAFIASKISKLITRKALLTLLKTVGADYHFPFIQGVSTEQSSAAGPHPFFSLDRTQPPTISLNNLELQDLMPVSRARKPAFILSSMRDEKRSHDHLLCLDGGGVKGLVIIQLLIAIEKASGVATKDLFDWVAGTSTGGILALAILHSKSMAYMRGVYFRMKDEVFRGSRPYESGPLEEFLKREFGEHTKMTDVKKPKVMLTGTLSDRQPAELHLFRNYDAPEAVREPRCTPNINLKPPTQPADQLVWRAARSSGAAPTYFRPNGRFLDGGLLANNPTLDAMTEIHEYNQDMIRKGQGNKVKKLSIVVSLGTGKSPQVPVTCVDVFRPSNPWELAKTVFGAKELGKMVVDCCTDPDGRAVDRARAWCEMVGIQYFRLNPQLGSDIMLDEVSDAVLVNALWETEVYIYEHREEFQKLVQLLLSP

[3] = GLP rat toxicology studies; format: in vivo; conditions: 100 mg·kg^−1, assuming brain:plasma ratio of 1:5
[4] = human, 2017, cited from earlier work
[5] = Protein binding to cell homogenates; format: in vitro ADME; conditions: 500 μg·ml^−1 of protein

## CN(C(=O)n1cnc(-c2ccc[n+]([O-])c2)c1)C1CCCCC1 [BIA 10‐2474, 3‐(1‐(cyclohexyl (methyl)carbamoyl)‐1H‐imidazol‐4‐yl)pyridine 1‐oxide]
[1]; 1 hr, vehicle 45.1 ± 7.9
  brain 2‐AG level: 30.4 ± 11.7 µg/g
[1]; 4 hr, vehicle 40.9 ± 3.4
  brain 2‐AG level: 44.5 ± 4.9 µg/g
[1]; 8 hr, vehicle 39.0 ± 13.2
  brain 2‐AG level: 34.9 ± 7.7 µg/g
[1]; 24 hr, vehicle 38.0 ± 5.7
  brain 2‐AG level: 31.4 ± 9.4 µg/g
CYP1A2
  inhibitory effect on CY1A2: did not exhibit any inhibitory effects
CYP2B6
  inhibitory effect on CYP2B6: did not exhibit any inhibitory effects
CYP2C9
  inhibitory effect on CYP2C9: did not exhibit any inhibitory effects
CYP2E1
  inhibitory effect on CYP2E1: did not exhibit any inhibitory effects
CYP3A4; 0.33–99.2 μM, co‐ and pre‐incubation
  inhibitory effect on CYP3A4 [midazolam]: did not exhibit any inhibitory effects
CYP3A4; co‐incubation
  inhibition of CYP3A4 (testosterone as substrate): minor inhibition
CYP3A4; pre‐incubation with BIA 10‐2474
  inhibition of CYP3A4 (testosterone as substrate): no effect
Human MATE2-K
  maximum inhibition, MATE2‐K: 59%
Human MATE2-K; IC50, MATE2‐K‐mediated probe substrate accumulation
  IC50: 3.43 µM and 3.4 µM
OAT3
  inhibition: 34%
OCT1
  inhibition at 10 μg·ml^−1: 26%
MATE1
  inhibition at 10 μg·ml^−1: 24%
Human OAT1
  effect on OAT1‐mediated probe substrate accumulation: did not influence
Human OATP1B3
  effect on OATP1B3‐mediated probe substrate accumulation: did not influence
[2]
  transporter specific fold accumulations: < 2
BCRP; highest observed net efflux ratio (ERBCRP‐ERMDCKII), 10 and 1 μM
  efflux ratio: 5.7
BCRP; net ER, MDCKII‐BCRP, without inhibitor
  efflux ratio: 4.95
BCRP; with Ko143 1 μM, net ER, MDCKII‐BCRP, with 1 μM of Ko143
  efflux ratio: 0.03
MDR1; MDCK-MDR1, highest observed net efflux ratio (ERMDR1‐ERMDCKII)
  efflux ratio: 2.24
MDR1; MDCK-MDR1, net ER, MDCKII‐MDR1, without inhibitor
  efflux ratio at 10 μM: 1.45
CaI‐PLA2 (PLA2G6); 30 mg·kg^−1
  rats in which PLA2g6 was completely inhibited: four out of six rats
CaI‐PLA2 (PLA2G6); 100 mg·kg^−1
  rats in which PLA2g6 was completely inhibited: three out of six rats
[3]
  maximum brain concentrations (suggested): around 20 μM
[4]; 50 mg ref Rocha et al.
  maximum plasma exposure in the clinic: around 2 μM
[4]; 100 mg ref Rocha et al.
  maximum plasma exposure in the clinic: ~6 µM

## O=C(Nc1cccnn1)N1CCC(=Cc2cccc(Oc3ccc(C(F)(F)F)cn3)c2)CC1 [PF‐04457845]
[5]
  mean % free fraction ± SD: 28.0 ± 3.9%
